Measurements from ChEMBL document CHEMBL1641482, “Synthetic analogs of daidzein, having more potent osteoblast stimulating effect” (2011).
Activity calls are given as the source filed them. No cut-off for these calls is given here.

Experiments:
[1] = system: Osteoblast; test: Induction of osteogenesis in Sprague-Dawley rat calvarial osteoblasts assessed as increase in osteoblast differentiation-associated ALP level at 1 pM after 48 hrs; assay type: functional, cell-based
In short: (§1)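 Primary rat calvarial osteoblasts were seeded at 2 × 10³ cells per well and exposed to compounds from 1.0 pM to 10.0 nM for 48 h. Daidzein served as the positive control. ALP activity was read spectrophotometrically at 405 nm. Data are mean SD, n = 6, compared with vehicle-treated cells.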

[2] = system: Osteoblast; test: Induction of osteogenesis in Sprague-Dawley rat calvarial osteoblasts assessed as increase in osteoblast differentiation-associated ALP level at 1 pM to 10 nM after 48 hrs; assay type: functional, cell-based; in short: as §1
[3] = system: Osteoblast; test: Ratio of compound to daidzein for induction of osteogenesis in Sprague-Dawley rat calvarial osteoblasts; assay type: functional
[4] = system: Osteoblast; test: Induction of osteogenesis in Sprague-Dawley rat calvarial osteoblasts assessed as increase in osteoblast differentiation-associated ALP level at 1 uM after 48 hrs; assay type: functional, cell-based
[5] = system: Rattus norvegicus; test: Antiestrogenic activity in ovariectomized Sprague-Dawley rat assessed as inhibition of 17beta estradiol-induced increase in uterine weight at 3 mg/kg, po qd for 3 days; assay type: functional
[6] = system: Rattus norvegicus; test: Estrogenic activity in ovariectomized Sprague-Dawley rat assessed as effect on uterine weight at 3 mg/kg, po qd for 3 days (reference value: 35.0 +/- 0.6); assay type: functional
[7] = system: Rattus norvegicus; test: Estrogenic activity in ovariectomized Sprague-Dawley rat assessed as effect on uterine weight at 0.01 mg/kg, po qd for 3 days (reference value: 35.0 +/- 0.6); assay type: functional
[8] = system: Bone marrow cell; test: Induction of mineralization in rat bone marrow cell assessed as increase of mineralized nodules formation at 10 nM after 18 days by alizarin red staining
[9] = system: Rattus norvegicus; test: Antiestrogenic activity in ovariectomized Sprague-Dawley rat assessed as inhibition of 17beta estradiol-induced increase in uterine weight at 10 mg/kg, po qd for 3 days; assay type: functional
[10] = system: Rattus norvegicus; test: Estrogenic activity in ovariectomized Sprague-Dawley rat assessed as effect on uterine weight at 10 mg/kg, po qd for 3 days (reference value: 35.0 +/- 0.6); assay type: functional
[11] = system: Osteoblast; test: Induction of mineralization in Sprague-Dawley rat calvarial osteoblasts assessed as increase of mineralized nodules formation at 10 nM after 7 days by alizarin red staining; assay type: functional, cell-based
In short: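 Primary rat calvarial osteoblasts were seeded at 2 × 10³ cells per well and exposed to 10.0 nM compound for seven days. Cells were fixed and stained with alizarin red-S, and the dye was extracted and measured colorimetrically by OD. Data are mean SD, n = 4, versus vehicle.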

[12] = system: Osteoblast; test: Induction of BMP-2 mRNA expression in Sprague-Dawley rat calvarial osteoblasts at 10 nM after 24 hrs by RT-PCR analysis relative to control; assay type: functional
In short: (§2)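 Osteoblasts were cultured with or without 10 nM compound for 24 h. Osteocalcin and BMP-2 transcripts were quantified by real-time RT-PCR (qPCR) against vehicle control. Data are mean SEM, n = 4.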

[13] = system: Osteoblast; test: Induction of osteocalcin mRNA expression in Sprague-Dawley rat calvarial osteoblasts at 10 nM after 24 hrs by RT-PCR analysis relative to control; assay type: functional; in short: as §2

SMILES	Activity [1]	Activity [2]	Ratio [3]	Activity [4]	Activity [5] [mg]	Activity [6] [mg]	Activity [7] [mg]	Activity [8]	Activity [9] [mg]	Activity [10] [mg]	Activity [11]	fold change (FC) [12]	fold change (FC) [13]
COc1ccc2c(=O)c(-c3ccc(OCCBr)cc3)coc2c1	inactive	Active	100	Active	–	–	–	–	–	–	–	–	–
O=C(c1ccc(OCCN2CCCCC2)cc1)c1c(-c2ccc(O)cc2)sc2cc(O)ccc12 [RALOXIFENE]	–	–	–	–	67	42.3	–	–	–	–	–	–	–
COc1ccc2c(=O)c(-c3ccc(OCC(C)C)cc3)coc2c1	inactive	Active	100	Active	–	–	–	–	–	–	–	–	–
C#C[C@]1(O)CC[C@H]2[C@@H]3CCc4cc(O)ccc4[C@H]3CC[C@@]21C [ETHINYL ESTRADIOL]	–	–	–	–	–	–	82.3	–	–	–	–	–	–
CCN(CC)CCOc1ccc(-c2coc3cc(OCCN(CC)CC)ccc3c2=O)cc1	inactive	Active	100	Active	–	–	–	Active	57.3	31.3	Active	–	–
CCN(CC)CCOc1ccc2c(=O)c(-c3ccc(OC)cc3)coc2c1	inactive	Active	100	Active	–	–	–	Active	63	28	Active	6	10
COc1ccc(-c2coc3cc(OCCN4CCCC4)ccc3c2=O)cc1	inactive	Active	100	Active	–	–	–	–	59.3	31.3	Active	–	–
